Experiment [1] deals with T1, Proto-oncogene tyrosine-protein kinase receptor Ret (Homo sapiens, UniProt P07949). The experiment is described as follows: Inhibition of RET isoform 9 M918T mutant in human MZ-CRC-1 cells assessed as reduction in cell proliferation supplemented with fresh medium containing compound for every 2 to 3 days and measured during compound dosing. In short, it runs like this: (§1)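 TT (200000/well) or MZ-CRC-1 (100000/well) seeded in 10% FCS; drug or vehicle from next day, refreshed every 2–3 days; counted every 2–3 days; IC50 by curve fitting of last-day growth.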
Target sequence in this assay (P07949 29-1114 M918T limits assumed): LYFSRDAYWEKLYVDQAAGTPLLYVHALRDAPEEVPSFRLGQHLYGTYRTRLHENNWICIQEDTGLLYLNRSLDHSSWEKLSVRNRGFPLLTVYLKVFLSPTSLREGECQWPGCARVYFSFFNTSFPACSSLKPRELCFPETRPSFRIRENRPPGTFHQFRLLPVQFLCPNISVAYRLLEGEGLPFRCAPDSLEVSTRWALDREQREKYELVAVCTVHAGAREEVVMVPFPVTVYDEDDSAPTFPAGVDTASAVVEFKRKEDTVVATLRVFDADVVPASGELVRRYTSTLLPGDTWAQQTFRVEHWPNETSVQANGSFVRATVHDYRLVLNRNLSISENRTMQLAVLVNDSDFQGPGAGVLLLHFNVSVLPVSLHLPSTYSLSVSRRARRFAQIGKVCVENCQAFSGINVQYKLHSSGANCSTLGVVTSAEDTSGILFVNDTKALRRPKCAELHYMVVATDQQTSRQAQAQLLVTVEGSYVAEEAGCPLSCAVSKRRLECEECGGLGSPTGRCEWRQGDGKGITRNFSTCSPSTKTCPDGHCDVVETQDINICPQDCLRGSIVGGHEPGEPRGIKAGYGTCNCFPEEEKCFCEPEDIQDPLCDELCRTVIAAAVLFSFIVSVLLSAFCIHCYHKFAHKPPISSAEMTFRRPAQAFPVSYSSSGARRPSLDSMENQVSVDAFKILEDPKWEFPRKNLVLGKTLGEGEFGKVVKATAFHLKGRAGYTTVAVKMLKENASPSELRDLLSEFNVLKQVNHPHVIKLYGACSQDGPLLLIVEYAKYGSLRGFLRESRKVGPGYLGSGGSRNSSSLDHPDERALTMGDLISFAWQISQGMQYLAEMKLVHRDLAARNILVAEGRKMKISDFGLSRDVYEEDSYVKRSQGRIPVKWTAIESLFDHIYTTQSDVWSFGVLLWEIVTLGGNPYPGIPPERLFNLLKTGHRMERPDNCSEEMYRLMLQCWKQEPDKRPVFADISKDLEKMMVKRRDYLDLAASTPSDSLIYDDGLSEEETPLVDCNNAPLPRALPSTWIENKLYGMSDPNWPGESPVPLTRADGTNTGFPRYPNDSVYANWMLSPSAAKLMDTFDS

For experiment [2], the target named is T1, Proto-oncogene tyrosine-protein kinase receptor Ret. The experiment in a line: Inhibition of RET isoform 9 C634W mutant in human TT cells assessed as reduction in cell proliferation supplemented with fresh medium containing compound for every 2 to 3 days and measured during compound dosing. The gist of the method: as §1
Target sequence in this assay (P07949 29-1114 C634W limits assumed): as the sequence (P07949 29-1114 M918T limits assumed) above, with C606W, T890M counted along it
Experiment [3] shares this target. The experiment is described as follows: Inhibition of CCDC6/RET in human TPC1 cells assessed as reduction in cell proliferation supplemented with fresh medium containing compound for every 2 to 3 days and measured during compound dosing.
Target sequence in this assay (P07949 whole entry, looked up, canonical isoform): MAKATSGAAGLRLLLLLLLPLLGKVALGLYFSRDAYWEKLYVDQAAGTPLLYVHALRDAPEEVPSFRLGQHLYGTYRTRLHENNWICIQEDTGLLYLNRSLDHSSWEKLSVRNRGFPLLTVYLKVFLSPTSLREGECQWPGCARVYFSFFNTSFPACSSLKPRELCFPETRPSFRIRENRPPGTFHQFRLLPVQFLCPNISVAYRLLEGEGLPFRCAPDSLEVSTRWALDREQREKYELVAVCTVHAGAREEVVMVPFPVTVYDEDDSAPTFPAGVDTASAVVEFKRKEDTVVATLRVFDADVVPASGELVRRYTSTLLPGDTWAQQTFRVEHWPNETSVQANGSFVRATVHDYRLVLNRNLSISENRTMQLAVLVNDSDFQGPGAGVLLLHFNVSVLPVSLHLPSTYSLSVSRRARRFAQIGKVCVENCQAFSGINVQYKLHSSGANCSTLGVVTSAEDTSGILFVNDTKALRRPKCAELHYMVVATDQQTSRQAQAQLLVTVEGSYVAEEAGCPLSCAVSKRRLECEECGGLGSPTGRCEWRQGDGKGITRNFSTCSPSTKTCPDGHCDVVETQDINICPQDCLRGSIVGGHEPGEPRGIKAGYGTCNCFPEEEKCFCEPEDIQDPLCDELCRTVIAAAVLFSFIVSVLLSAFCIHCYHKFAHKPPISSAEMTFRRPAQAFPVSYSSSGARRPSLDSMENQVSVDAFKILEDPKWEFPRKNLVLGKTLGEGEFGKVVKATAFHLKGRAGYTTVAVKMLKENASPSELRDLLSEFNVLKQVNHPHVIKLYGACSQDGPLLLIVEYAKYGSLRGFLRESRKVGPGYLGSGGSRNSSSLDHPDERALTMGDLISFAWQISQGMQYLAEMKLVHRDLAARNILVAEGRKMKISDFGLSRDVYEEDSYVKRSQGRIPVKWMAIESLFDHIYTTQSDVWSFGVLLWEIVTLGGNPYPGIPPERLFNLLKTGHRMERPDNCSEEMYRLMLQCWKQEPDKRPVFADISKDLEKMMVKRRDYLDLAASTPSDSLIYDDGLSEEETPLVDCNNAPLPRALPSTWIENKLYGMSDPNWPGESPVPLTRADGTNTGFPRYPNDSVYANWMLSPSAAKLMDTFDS
For experiment [4] the target is unchanged. The experiment is described as follows: Inhibition of CCDC6/RET in human LC2/ad cells assessed as reduction in cell proliferation supplemented with fresh medium containing compound for every 2 to 3 days and measured during compound dosing.
Target sequence in this assay (P07949 whole entry, looked up, canonical isoform): as above
Experiment [5] is described as follows: Inhibition of RET isoform 15 C634R mutant (unknown origin) expressed in mouse BAF3 cells assessed as reduction in cell proliferation supplemented with fresh medium containing compound for every 2 to 3 days and measured daily.
A short description of experiment [6]: Inhibition of RET isoform 15 M918T mutant (unknown origin) expressed in mouse BAF3 cells assessed as reduction in cell proliferation supplemented with fresh medium containing compound for every 2 to 3 days and measured daily.
Experiment [7] is described as follows: Inhibition of RET isoform 9 C634Y mutant (unknown origin) expressed in mouse NIH/3T3 cells assessed as reduction in cell proliferation supplemented with fresh medium containing compound for every 2 to 3 days measured at 2 days interval during compound dosing.

On to `CC(C)(C)c1cc(NC(=O)Cc2ccc(-n3cnc4cc(-c5ccc(S(C)(=O)=O)cc5)ccc43)cc2)no1`, for which the IC50 was 0.67 nM in experiment [1]; 0.67 nM in experiment [2]; 0.67 nM in experiment [3]; 0.67 nM in experiment [4]; 1.7 nM in experiment [5]; 1.6 nM in experiment [6]. Moreover, the IC50 in experiment [7] stood at 4.2 nM.
